Experimental findings from PMC6585461 (Biomaterials, 2019) are described below.

One assay concerns SKOV-3 cells. The assay is described as follows: Intracellular uptake of RB-BSA by confocal microscopy. The format is cell-based. To be noted: BSA ~60 μg/mL, 2 h, 37 °C. Put shortly: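 SKOV-3 cells in McCoy's 5A with 10% FBS were seeded at 5 × 10⁴ per well and allowed to adhere for 24 h. Lysosomes were labelled with LysoTracker Green DND-26 for 30 min at 37 °C. Rhodamine B-labelled BSA, free or nanocarrier-loaded (final BSA ~60 μg/mL), was added for 2 h. Cells were washed three times with PBS, fixed in 4% paraformaldehyde for 15 min at room temperature, DAPI-stained and imaged by laser scanning confocal microscopy.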

Another assay has as its system blood glucose. Nature of the assay: Hypoglycemic effect of insulin formulations. The conditions noted are these: fasted mice, s.c., 2 IU/kg. It counts as in vivo, BALB/c mice. In outline:
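Healthy BALB/c mice, 6-7 weeks old, were fasted overnight with water only and kept fasted throughout, n=6 per group. They received a subcutaneous injection at an insulin dose of 2 IU/kg, either free insulin or insulin loaded in nanocarriers at a 1/10 insulin:polymer mass ratio. Blood glucose was followed with a glucose meter over 0-6 h. Area above the curve was calculated by the trapezoidal method.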

For “RB-BSA: Rhodamine B (RB)-labeled BSA, model protein”, the “cellular uptake of RB-BSA (free or loaded in the nanocarrier)” value in the assay with SKOV-3 cells is given as “minimal”.

Turning to insulin: insulin (MW: 5807 Da), the glycemic decrease in the assay on blood glucose (30 min after injection, n=6) is listed as 32%. Also, the “blood glucose recovery, % of basal level” value in the assay with blood glucose (after 2 h) amounted to 80%. Moreover, the “time of maximal blood glucose drop (nadir)” value in the assay on blood glucose (n=6) is given as 1 h.
